From ChEMBL document CHEMBL3997782, “Methoxylated 2'-hydroxychalcones as antiparasitic hit compounds” (Eur J Med Chem, 2017) come the findings set out here.

For data set [1], the system named is 786-0. Kind of data set: Mitochondrial toxicity in human 786-O cells at 10 uM by mitotracker red chloromethyl-Xrosamine staining based-uptake method relative to control. It is filed as cell-based. The note with it: 786-0, 10 µM. Put shortly: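 786-O renal carcinoma cells kept in RPMI-1640 with 2 mM glutamine, 10% v/v FCS, streptomycin 100 µg/ml and penicillin G 100 U/ml. Mitochondrial toxicity monitored by MitoTracker Red CMXRos uptake with high-content imaging.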

For data set [2], the system named is Trypanosoma brucei brucei. Kind of data set: Anti-parasitic activity against bloodstream form of Trypanosoma brucei brucei Lister 427 at 10 uM after 72 hrs by resazurin-based assay relative to control. It is filed as functional. The conditions noted are these: Lister 427, 72 h. Put shortly:
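Bloodstream-form T. brucei, modified resazurin-based viability assay. EC50 is the arithmetic mean of at least two independent determinations, each run in triplicate.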
Background: Alamar Blue is a resazurin reagent that responds to reducing activity.

Data set [3] can be described thus: Drug uptake in BALB/c mouse plasma at 20 mg/kg, po measured after 1 hr by LC-MS method. It is filed as ADME, organism-based. Put shortly:
(§1)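 BALB/c mice dosed either free (8% DMSO; 1 mg/kg IV or 20 mg/kg oral), or 20 mg/kg oral in 50% w/v hydroxypropyl-β-cyclodextrin, or 20 mg/kg oral in 25% cyclodextrins plus 50% PEG 400. Serial submandibular blood samples stored at -20°C. Plasma measured by isocratic LC-MS (acetonitrile:water 80:20, 0.2 ml/min), quantifier transition m/z 315.0>161.0.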

The target of data set [4] is CYP2C9 (Homo sapiens, UniProt P11712). Kind of data set: Inhibition of human CYP2C9 expressed in baculovirus-infected insect cells at 10 uM using Luciferin-H as substrate in presence of NADPH by P450-Glo luminescence assay relative to control. The note with it: probe Luciferin-H.
The nature of data set [5]: Lipophilicity, log P of the compound. It is filed as physicochemical. The note with it: octanol/water.
Data set [6] deals with Trypanosoma cruzi. Kind of data set: Anti-parasitic activity against Trypanosoma cruzi Y promastigotes infected in HG39 cells at 10 uM by qPCR analysis relative to control. It is filed as functional, cell-based. The conditions noted are these: in the assay text read “trypomastigotes” for “promastigotes”. An outline of the steps: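 Confluent HG39 cells (3 x 10^6 per well) infected at a 1:1 ratio with blood-derived T. cruzi Y strain trypomastigotes. Growth inhibition was read as parasite gDNA by TaqMan probe-based quantitative real-time PCR.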
(Quantitative PCR measures a nucleic acid by following its amplification.)

Data set [7] is described as follows: Solubility of the compound in phosphate buffered saline with 50% DMSO measured after 18 hrs by UV-vis spectroscopic method. It is filed as physicochemical. An outline of the steps: (§2)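 Saturated suspensions prepared at 100 µM in water, 100 µM in PBS, 200 µM in PBS + 10% DMSO and 10 mM in PBS + 50% DMSO. Held 18 h at 25°C, passed through a 0.2 µm filter, then quantified by UV-Vis absorbance at 312 nm using the calculated extinction coefficient.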

The nature of data set [8]: Drug uptake in BALB/c mouse plasma at 1 mg/kg, iv measured after 30 mins by LC-MS method. It is filed as ADME, organism-based. Put shortly:
as §1

The nature of data set [9]: Half-life in BALB/c mouse at 20 mg/kg, po as cyclodextrin formulation by LC-MS method. It is filed as ADME, organism-based. The note with it: in vivo. Put shortly:
as §1

Data set [10] can be described thus: Drug uptake in BALB/c mouse plasma at 20 mg/kg, po as cyclodextrin/PEG400 formulation measured after 0.75 hrs by LC-MS method. It is filed as ADME, organism-based. An outline of the steps: as §1
Data set [11] addresses Aurora kinase B (Homo sapiens, UniProt Q96GD4). Kind of data set: Inhibition of N-terminal-GST-tagged recombinant full length human Aurora B expressed in baculovirus infected Sf9 cells at 10 uM using native Swine Myelin Basic Protein as substrate measured after 60 mins by ADP-Glo assay relative to control. The conditions noted are these: probe native Swine Myelin Basic Protein. Put shortly: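 Aurora B kinase activity measured by ADP-Glo, which detects ADP formed through a coupled luciferase luminescence read-out.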
For orientation: In ADP-Glo the light output rises with the ADP produced.

The nature of data set [12]: Half-life in BALB/c mouse at 1 mg/kg, iv by LC-MS method. It is filed as ADME, organism-based. The note with it: in vivo. An outline of the steps:
as §1

The nature of data set [13]: Half-life in BALB/c mouse at 20 mg/kg, po by LC-MS method. It is filed as ADME, organism-based. The conditions noted are these: in vivo. Put shortly: as §1
A short description of data set [14]: Cytotoxicity against human […] cells assessed as cell growth by Cell titer-Glo assay. The conditions noted are these: WI-38 cells. It is filed as cell-based. Put shortly:
(§3)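 A549 and WI-38 cells grown in DMEM with 10% v/v FCS, streptomycin 100 µg/ml and penicillin G 100 U/ml. Cell number read as cellular ATP by CellTiter-Glo luminescence. Growth 60–100% scored non-cytotoxic, 0–60% cytostatic, below 0 cytotoxic.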

The target in data set [15] is CYP3A4 (Homo sapiens, UniProt P08684). In words: Inhibition of human CYP3A4 expressed in baculovirus-infected insect cells at 10 uM using Luciferin-PFBE as substrate in presence of NADPH by P450-Glo luminescence assay relative to control. It is filed as ADME. The note with it: probe Luciferin-PFBE.
Data set [16] in a line: Solubility of the compound in phosphate buffered saline with 10% DMSO measured after 18 hrs by UV-vis spectroscopic method. It is filed as physicochemical. Put shortly:
as §2

A short description of data set [17]: Cytotoxicity against human […] cells assessed as cell growth at 10 uM by Cell titer-Glo assay relative to control. It is filed as cell-based. The conditions noted are these: WI-38 cells, read-out: Activity. An outline of the steps:
as §3

A short description of data set [18]: Drug uptake in BALB/c mouse plasma at 1 mg/kg, iv measured after 15 mins by LC-MS method. It is filed as ADME, organism-based. An outline of the steps: as §1
Data set [19] in a line: Drug uptake in BALB/c mouse plasma at 20 mg/kg, po as cyclodextrin/PEG400 formulation measured after 0.25 hrs by LC-MS method. It is filed as ADME, organism-based. Put shortly:
as §1

Data set [20] in a line: Cytotoxicity against human A549 cells assessed as cell growth at 10 uM by Cell titer-Glo assay relative to control. The note with it: read-out: Activity. It is filed as cell-based. Put shortly:
as §3

A short description of data set [21]: Drug uptake in BALB/c mouse plasma at 20 mg/kg, po as 50% cyclodextrin formulation measured after 3 hrs by LC-MS method. It is filed as ADME, organism-based. An outline of the steps:
as §1

Data set [22] deals with Cytochrome P450 2C9 (Homo sapiens, UniProt P11712). In words: Inhibition of human CYP2C9 expressed in baculovirus-infected insect cells using Luciferin-H as substrate in presence of NADPH by P450-Glo luminescence assay.

pIC50: −log10 of the molar value. Values after ≈ are worked out from the molar mass of the structure shown.

As usually defined, the inhibition is the relative decrease from the control value, in per cent. A word on the logP: it is the decadic logarithm of the partition coefficient of the neutral form, usually between octanol and water. A higher logP goes with a more lipophilic compound. Broadly, the solubility is the dissolved amount per volume that the medium holds. Read a low solubility as a poorly soluble substance. One may read the half-life as how long it takes for the measured level to halve. By GI50 is commonly meant the concentration giving 50% growth inhibition. A word on the pIC50: it is the IC50 on a negative log10 scale, so that one unit is a factor of ten.

Chain of CYP3A4 (P08684 whole entry): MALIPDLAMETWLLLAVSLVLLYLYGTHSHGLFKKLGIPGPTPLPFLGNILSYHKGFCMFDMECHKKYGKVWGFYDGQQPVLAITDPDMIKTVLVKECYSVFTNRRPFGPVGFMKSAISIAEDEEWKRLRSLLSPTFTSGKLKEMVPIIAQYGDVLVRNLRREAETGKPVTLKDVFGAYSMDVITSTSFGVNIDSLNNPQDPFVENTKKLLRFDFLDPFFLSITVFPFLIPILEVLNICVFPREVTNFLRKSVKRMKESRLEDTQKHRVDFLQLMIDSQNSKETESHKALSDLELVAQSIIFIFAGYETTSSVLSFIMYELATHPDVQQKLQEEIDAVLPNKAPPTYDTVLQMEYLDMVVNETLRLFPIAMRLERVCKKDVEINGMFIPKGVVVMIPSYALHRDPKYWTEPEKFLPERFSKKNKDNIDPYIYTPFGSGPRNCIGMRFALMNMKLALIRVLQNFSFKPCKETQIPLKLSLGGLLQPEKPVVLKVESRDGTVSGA
Chain of Aurora kinase B (Q96GD4 whole entry): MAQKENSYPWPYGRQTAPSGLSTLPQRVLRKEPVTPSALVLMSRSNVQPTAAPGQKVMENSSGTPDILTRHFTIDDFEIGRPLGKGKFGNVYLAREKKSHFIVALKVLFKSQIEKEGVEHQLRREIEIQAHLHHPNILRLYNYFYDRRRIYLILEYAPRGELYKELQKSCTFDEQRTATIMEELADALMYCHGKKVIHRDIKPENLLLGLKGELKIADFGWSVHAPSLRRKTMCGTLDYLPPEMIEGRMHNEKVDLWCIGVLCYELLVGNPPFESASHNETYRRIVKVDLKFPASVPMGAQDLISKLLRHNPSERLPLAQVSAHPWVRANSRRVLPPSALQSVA
Chain of Cytochrome P450 2C9 (P11712 whole entry): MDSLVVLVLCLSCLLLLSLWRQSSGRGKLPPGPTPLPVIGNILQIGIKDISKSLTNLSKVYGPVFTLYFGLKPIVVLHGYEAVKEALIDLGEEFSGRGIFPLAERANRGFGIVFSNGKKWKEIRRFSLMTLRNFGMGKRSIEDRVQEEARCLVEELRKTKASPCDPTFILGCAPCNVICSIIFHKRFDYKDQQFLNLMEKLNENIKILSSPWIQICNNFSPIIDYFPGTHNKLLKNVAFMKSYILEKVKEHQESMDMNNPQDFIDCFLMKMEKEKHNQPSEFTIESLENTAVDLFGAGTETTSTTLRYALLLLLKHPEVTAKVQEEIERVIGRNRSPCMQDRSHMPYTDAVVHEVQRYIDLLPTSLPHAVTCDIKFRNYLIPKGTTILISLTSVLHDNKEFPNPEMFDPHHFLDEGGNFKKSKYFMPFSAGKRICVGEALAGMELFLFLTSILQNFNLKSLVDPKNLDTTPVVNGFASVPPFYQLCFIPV
Chain of CYP2C9 (P11712 whole entry): as above

In data set [1], `COc1cccc(/C=C/C(=O)c2cc(OC)c(OC)cc2O)c1` had an Activity of 3.6%. Moreover, the inhibition at 10 µM amounted to 100% in [2], 19% in data set [4], 46% in data set [6] and 12.4% in data set [15]. In data set [3], this compound yielded a concentration at 1 h of 9 nM. The logP in data set [5] was found to be 3.59. The values for the solubility at 18 h in data set [7] and in [16] were 600 µM (≈ 189 µg/mL) and 11.4 µM (≈ 3.59 µg/mL), respectively. The same compound gave a concentration at 0.5 h in [8] of 55 nM. Besides, the half-life turned out to be 36.7 min in [9], 62.5 min in [12] and 12.6 min in [13]. Further, the concentration at 0.75 h in [10] is 11 nM. Also, the inhibition at 1 h, 10 µM in data set [11] is -6.8%. Also, the GI50 in data set [14] worked out at 10.8 µM. Besides, the figures for the viability at 10 µM in data set [17] and in [20] were 96.1% and 95.5%, respectively. Besides, the concentration at 0.25 h came out at 74 nM in data set [18] and 48 nM in data set [19]. Further, the concentration at 3 h in [21] is 10 nM. Further, the pIC50 in data set [22] is 4.38.
